Fewer inactive variants are shown than the library holds. Where only a bound is given, the exact number is not on record here.

The labels stand for the following.
B1: tRNA (parent)
chain: GUUCCGUUGGCGUAAUGGUAACGCGUCUCCCUCCUAAGGAGAAGACUGCGGGUUCGAGUCCCGUACGGAACG

The variants in this series derive from B1. Put plainly: yeast fitness relative to wild type (ratio to wild type); higher = fitter; tRNA-Arg(CCU), competitive growth, 37 C, YPD. Put shortly:
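The tRNA-Arg(CCU) gene variants were made by chemical synthesis with a 3% per-site mutation rate at 69 sites and inserted at the native genomic locus of Saccharomyces cerevisiae. After pooling, the strains were competed in YPD at 37°C for 24 hours in six parallel replicates. Gene amplicons from the start population and each end population were read by 100-nucleotide paired-end sequencing, and Darwinian fitness relative to wild type was taken from genotype frequency changes. Genotypes needed ≥ 100 starting reads, and estimates < 0.5 were set to 0.5.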
Consider C5A C22G A37C A40C, for which the yeast fitness came to 0.736. C5A G12A C33G: the yeast fitness came out at 0.646. In the case of C5A C22G C24G C31U A43U G48A A69U it was 0.507; in that of C5A C62U C66G, at most 0.5; in that of C5A C30G A43C, at most 0.5.

Regarding C5A G9A C29U, the yeast fitness came to 0.547. As for C5A G12C U47C, the figure is at most 0.5. With C5A G17C G18C, the yeast fitness was determined as 0.579.

On to C5A A43C A45U U53C, for which the yeast fitness worked out at 0.615. As for C5A G17C G25A, the figure is at most 0.5; as for C5A C27A C34G U59C, 0.539; as for C5A G38C A42G, 0.582. As for C5A C11U C34A A40U A42U G68A, the figure is at most 0.5. As for C5A G38C G51A G58A, the figure is 0.506; as for C5A C24G A36C A70C, at most 0.5. With C5A C46A A69U, the yeast fitness is 0.738.

In the case of C5A C24U G51A, the yeast fitness is at most 0.5.

C5A G17C A57G C66U: the yeast fitness is at most 0.5. In the case of C5A G9C A36U G50A it was 0.536; in that of C5A G17A A42G, 0.555; in that of C5A C46U C55U, 0.763. As for C5A G18A G25A C31U C61U, the figure is 0.562; as for C5A C11A A42U U53A A57C A65G, at most 0.5. As for C5A A42C G63C, the figure is at most 0.5. With C5A A42C G63A, the yeast fitness was at most 0.5. Turning to C5A A21C C27A, the yeast fitness is 0.568.

As for C5A A43C A69U A70C, the yeast fitness stood at 0.769.

On to C5A G10C U26C G39C C61U, for which the yeast fitness was at most 0.5. As for C5A G10C U26C G51A, the figure is at most 0.5. As for C5A C24G A65G C66U, the figure is at most 0.5. In the case of C5A G17C G58C it was at most 0.5; in that of C5A G6C G68U, at most 0.5; in that of C5A C34U C61G, at most 0.5. For the variant C5A G12A U47A, the yeast fitness is at most 0.5. For C5A C60G G67A, the yeast fitness was at most 0.5. As for C5A C27U G39C C49U, the figure is 0.526; as for C5A G10A C49A, at most 0.5. As for C5A A21C C30G C55G A70G, the figure is at most 0.5; as for C5A C29A, 0.612. As for C5A G17C G18C C61G, the yeast fitness was at most 0.5. In the case of C5A C34A G68C it was at most 0.5. In the case of C5A C29A C34G it was at most 0.5; in that of C5A C22A A40G, at most 0.5. In the case of C5A C11G G41C C66U it was at most 0.5; in that of C5A A43U, 0.783.

With C5A A43G, the yeast fitness is 0.903.

Turning to C5A A43C, the yeast fitness was 0.987.

Turning to C5A A40G, the yeast fitness was 0.713.

In the case of C5A A21G U32G, the yeast fitness was at most 0.5. In the case of C5A C24G A70U it was at most 0.5; in that of C5A C22U A57G, 0.612. In the case of C5A C11G G17A A37U C49A it was at most 0.5; in that of C5A C34G G58A G67A, at most 0.5; in that of C5A G6A, 0.808. In the case of C5A C24G G56A C62A it was at most 0.5.

As to C5A A37G A65U, the yeast fitness was 0.532.

For C5A G25C A57C G67A A69U, the yeast fitness is 0.525. As for C5A C11G A21U C60G G67A, the figure is at most 0.5. In the case of C5A G9C it was 0.627; in that of C5A G9A, 0.975; in that of C5A C11U U13C, 0.57. As for C5A C34A A43C A45C C46U, the figure is 0.593; as for C5A A36G, 0.886.

Take C5A C30G C31G U32C G63A: the yeast fitness is at most 0.5. In the case of C5A C46A G56C it was at most 0.5. As for C5A G9C A21U A69C, the figure is at most 0.5. Take C5A A21C C30G C34U G58C: the yeast fitness was at most 0.5. As for C5A G18A A69U, the figure is at most 0.5; as for C5A C66A, 0.679; as for C5A C66U, 0.857. In the case of C5A C30U C62G G68A, the yeast fitness was at most 0.5. Take C5A C30U U54A: the yeast fitness is 0.537. In the case of C5A G23C G48C C61A, the yeast fitness is at most 0.5. As for C5A G17A G67C, the figure is 0.662; as for C5A C55A G56C, at most 0.5. As for C5A C22U U53C U59G C61G C62U, the figure is at most 0.5; as for C5A C62A, 0.743. In the case of C5A C62G it was 0.778; in that of C5A G39A G56C, at most 0.5; in that of C5A C31U A40G C49U A70U, at most 0.5. Regarding C5A C11G C33A G38A C46G A70U, the yeast fitness is at most 0.5. In the case of C5A A37C A40C A45U A57C A70U it was at most 0.5; in that of C5A A37C, 0.77; in that of C5A C22G U47C, at most 0.5.

Turning to C5A G10C G17A A40U U54A, the yeast fitness is at most 0.5.

With C5A C49A U53G, the yeast fitness is at most 0.5. In the case of C5A C30U U35A A42G C61U G63A it was 0.538; in that of C5A G25A, 1.03; in that of C5A G25C, 0.86. In the case of C5A C27A C46A C49A C55A it was at most 0.5; in that of C5A A40U A65U, 0.636. In the case of C5A C27U C46U it was 0.739; in that of C5A G17C G18C C60U, at most 0.5; in that of C5A C30G C31G A65C, at most 0.5. As to C5A A57C, the yeast fitness was 0.719. In the case of C5A A57G it was 0.767.

C5A G25A G58C C66U: the yeast fitness was at most 0.5.

With C5A G10A G39A U53G, the yeast fitness was at most 0.5. As for C5A A57G C66U, the figure is at most 0.5; as for C5A A21C A43U C46G C61G, at most 0.5. As for C5A A21G C31G U53G, the figure is at most 0.5; as for C5A C11U C31U C49G C61A, at most 0.5; as for C5A C31U C55U, 0.6.

Consider C5A A37C C55A G56C, for which the yeast fitness is at most 0.5.

For the variant C5A G12A G50C, the yeast fitness is at most 0.5. Turning to C5A C31A C46A G50C, the yeast fitness was at most 0.5.

In the case of C5A C31G C46A, the yeast fitness was 0.54.

As to C5A C11U C29U C31U A42C A69C, the yeast fitness was at most 0.5.

In the case of C5A C11G C27A C34U G39A, the yeast fitness turned out to be 0.683.

Turning to C5A C11U C31G, the yeast fitness is 0.558.

On to C5A G17C A70C, for which the yeast fitness is at most 0.5.

With C5A C22A G50C A69C, the yeast fitness was found to be 0.845.

Regarding C5A C22A C33U A36C, the yeast fitness was 0.502.

As to C5A C31U C34U C60G G63A, the yeast fitness is at most 0.5. In the case of C5A G17C C30A A65C it was at most 0.5; in that of C5A C11U U13G C29G C33A C46A, 0.575. In the case of C5A C24U U35C it was at most 0.5. Turning to C5A C27A U28G, the yeast fitness was found to be 0.617. In the case of C5A G17C U28C it was at most 0.5; in that of C5A C11U G18C U19A C27A C33A C61G A70G, at most 0.5. In the case of C5A A21G C24U A45U A57U it was 0.603; in that of C5A G39A C49U G56C, at most 0.5. In the case of C5A C33U U53C it was at most 0.5; in that of C5A A42G C49G U54C G63C A70U, at most 0.5; in that of C5A A40U G48C G63A, at most 0.5. On to C5A C33U G56A, for which the yeast fitness is at most 0.5. As for C5A C55U G63A G67C, the yeast fitness is at most 0.5. In the case of C5A G23C it was 0.723; in that of C5A G23A, 0.753; in that of C5A G10C U19C C24G, at most 0.5. In the case of C5A C49U A65U G67C it was at most 0.5; in that of C5A C31G A37G, 0.538. Turning to C5A A37G G51C C61G, the yeast fitness was at most 0.5. As for C5A C27G C31G U59C, the figure is at most 0.5. In the case of C5A G9A U32C it was 0.602. In the case of C5A C24U A36C it was at most 0.5; in that of C5A C34A C46U, 0.553. With C5A C30U G68A, the yeast fitness was at most 0.5. In the case of C5A C31U G58C U64C A70G it was 0.576; in that of C5A C24U U35C C61A, at most 0.5. On to C5A C49U A65C, for which the yeast fitness is 0.614. As for C5A C22G C27G A36U A40C G67A, the figure is at most 0.5; as for C5A C62U A70C, 0.616; as for C5A A36G C46A, 0.562. In the case of C5A C11G A21U G44C A57U it was at most 0.5; in that of C5A C24G A65U, 0.694. In the case of C5A G18C G50C C60G A70G it was at most 0.5; in that of C5A G41A, 0.873. Turning to C5A G39C G63A, the yeast fitness is at most 0.5. As for C5A G12A A45G, the figure is 0.551. In the case of C5A C11U C46U G50C it was 0.709; in that of C5A C11G A42U U53A, at most 0.5; in that of C5A A21G A65U, 0.655. In the case of C5A G39A U59A it was at most 0.5; in that of C5A C30A, 0.767; in that of C5A C30G, 0.608.

For C5A C34G A37G, the yeast fitness is at most 0.5. With C5A G38A C49U, the yeast fitness turned out to be 0.57.

Regarding C5A G12A C24U C29U C30A, the yeast fitness was at most 0.5. With C5A C27U G38A, the yeast fitness came out at 0.565. Take C5A A42U: the yeast fitness was found to be 0.767. Regarding C5A A42C, the yeast fitness came to 0.842. As for C5A A42G, the figure is 0.964. As for C5A C61U, the figure is 0.966; as for C5A C24U A43C G58A, at most 0.5. For C5A C33U G50A G52C A65C, the yeast fitness is at most 0.5. In the case of C5A A21C C30G C34U G38C C49U A70C it was 0.551.

For the origin of these results see the RNAGym collection of RNA variant scans (doi:10.1126/science.aae0568).
